From ChEMBL document CHEMBL1944580, “Synthesis of novel sulfonamide-1,2,4-triazoles, 1,3,4-thiadiazoles and 1,3,4-oxadiazoles, as potential antibacterial and antifungal agents. Biological evaluation and conformational analysis studies” (2012)
Values after ≈ are worked out from the molar mass of the structure shown.

Experiments:
Talaromyces funiculosus [1] = experiment: Antifungal activity against Penicillium funiculosum ATCC 36839 after 72 hrs by serial dilution method; assay type: functional; conditions: ATCC 36839, 72 h
How it was run: (§1)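 Modified microdilution MIC. Spores were washed from malt agar cultures with sterile 0.85% saline containing 0.1% Tween 80 and adjusted to about 1.0 × 10^5 per 100 µl well in malt broth. Compounds were dissolved in DMSO (1 mg/ml). Plates incubated 72 h at 28 °C. MIC is the lowest concentration with no visible growth under a binocular microscope. Bifonazole and ketoconazole were the references.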

Aspergillus versicolor [2] = experiment: Antifungal activity against Aspergillus versicolor ATCC 11730 after 72 hrs by serial dilution method; assay type: functional; conditions: ATCC 11730, 72 h; how it was run: as §1
Aspergillus flavus [3] = experiment: Antifungal activity against Aspergillus flavus ATCC 9643 after 72 hrs by serial dilution method; assay type: functional; conditions: ATCC 9643, 72 h; how it was run: as §1
Pseudomonas aeruginosa [4] = experiment: Antibacterial activity against Pseudomonas aeruginosa ATCC 27853 treated for 24 hrs followed by sub-cultivated for 72 hrs by micro dilution method; assay type: functional
How it was run: (§2)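 2 µl from each well was serially subcultured into 100 µl fresh broth per well and incubated a further 72 h. MBC is the lowest concentration with no visible growth, taken as 99.5% killing of the original inoculum. Streptomycin and ampicillin were the positive controls.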

Bacillus cereus [5] = experiment: Antibacterial activity against Bacillus cereus clinical isolate treated for 24 hrs followed by sub-cultivated for 72 hrs by micro dilution method; assay type: functional; how it was run: as §2
Fulvia fulva [6] = experiment: Antifungal activity against Fulvia fulva treated for 72 hrs followed by sub-cultivated for 5 days by serial dilution method; assay type: functional
How it was run: (§3)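 MFC obtained after the 72 h, 28 °C malt-broth microdilution (spore inoculum about 1.0 × 10^5 per well, compounds from 1 mg/ml DMSO). 2 µl was serially subcultured into 100 µl broth per well and incubated a further 5 days at 28 °C. MFC is the lowest concentration with no visible growth, taken as 99.5% killing of the original inoculum.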

Aspergillus niger [7] = experiment: Antifungal activity against Aspergillus niger ATCC 6275 after 72 hrs by serial dilution method; assay type: functional; conditions: ATCC 6275, 72 h; how it was run: as §1
Enterobacter cloacae [8] = experiment: Antibacterial activity against Enterobacter cloacae human isolate after 24 hrs by micro dilution method; assay type: functional
How it was run: (§4)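 Microdilution MIC in 96-well plates. Bacterial suspensions adjusted in sterile saline to 1.0 × 10^5 CFU/ml, giving 1.0 × 10^4 cfu per well in LB broth. Compounds tested at up to 1 mg/ml. Plates incubated 24 h. MIC taken as the lowest concentration with no visible growth under a binocular microscope. OD at 655 nm was also read against a blank and the positive control. Streptomycin and ampicillin were the positive controls.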

Micrococcus flavus [9] = experiment: Antibacterial activity against Micrococcus flavus ATCC 10240 treated for 24 hrs followed by sub-cultivated for 72 hrs by micro dilution method; assay type: functional; how it was run: as §2
Micrococcus flavus [10] = experiment: Antibacterial activity against Micrococcus flavus ATCC 10240 after 24 hrs by micro dilution method; assay type: functional; conditions: ATCC 10240, 24 h; how it was run: as §4
Salmonella typhimurium [11] = experiment: Antibacterial activity against Salmonella Typhimurium ATCC 13311 treated for 24 hrs followed by sub-cultivated for 72 hrs by micro dilution method; assay type: functional, Salmonella enterica subsp. enterica serovar Typhimurium; conditions: Salmonella enterica; how it was run: as §2
Trichoderma viride [12] = experiment: Antifungal activity against Trichoderma viride IAM 5061 treated for 72 hrs followed by sub-cultivated for 5 days by serial dilution method; assay type: functional; how it was run: as §3
Salmonella typhimurium [13] = experiment: Antibacterial activity against Salmonella Typhimurium ATCC 13311 after 24 hrs by micro dilution method; assay type: functional, Salmonella enterica subsp. enterica serovar Typhimurium; conditions: Salmonella enterica, ATCC 13311, 24 h; how it was run: as §4
Bacillus cereus [14] = experiment: Antibacterial activity against Bacillus cereus clinical isolate after 24 hrs by micro dilution method; assay type: functional; how it was run: as §4
Aspergillus versicolor [15] = experiment: Antifungal activity against Aspergillus versicolor ATCC 11730 treated for 72 hrs followed by sub-cultivated for 5 days by serial dilution method; assay type: functional; how it was run: as §3
Talaromyces funiculosus [16] = experiment: Antifungal activity against Penicillium funiculosum ATCC 36839 treated for 72 hrs followed by sub-cultivated for 5 days by serial dilution method; assay type: functional; how it was run: as §3
Listeria monocytogenes [17] = experiment: Antibacterial activity against Listeria monocytogenes NCTC 7973 treated for 24 hrs followed by sub-cultivated for 72 hrs by micro dilution method; assay type: functional; how it was run: as §2
Aspergillus flavus [18] = experiment: Antifungal activity against Aspergillus flavus ATCC 9643 treated for 72 hrs followed by sub-cultivated for 5 days by serial dilution method; assay type: functional; how it was run: as §3
Aspergillus fumigatus [19] = experiment: Antifungal activity against Aspergillus fumigatus human isolate after 72 hrs by serial dilution method; assay type: functional; how it was run: as §1
Fulvia fulva [20] = experiment: Antifungal activity against Fulvia fulva after 72 hrs by serial dilution method; assay type: functional; how it was run: as §1
Listeria monocytogenes [21] = experiment: Antibacterial activity against Listeria monocytogenes NCTC 7973 after 24 hrs by micro dilution method; assay type: functional; conditions: NCTC 7973, 24 h; how it was run: as §4
Aspergillus niger [22] = experiment: Antifungal activity against Aspergillus niger ATCC 6275 treated for 72 hrs followed by sub-cultivated for 5 days by serial dilution method; assay type: functional; how it was run: as §3
Penicillium ochrochloron [23] = experiment: Antifungal activity against Penicillium ochrochloron ATCC 9112 after 72 hrs by serial dilution method; assay type: functional; conditions: ATCC 9112, 72 h; how it was run: as §1
Enterobacter cloacae [24] = experiment: Antibacterial activity against Enterobacter cloacae human isolate treated for 24 hrs followed by sub-cultivated for 72 hrs by micro dilution method; assay type: functional; how it was run: as §2
Staphylococcus aureus [25] = experiment: Antibacterial activity against Staphylococcus aureus ATCC 6538 after 24 hrs by micro dilution method; assay type: functional; conditions: ATCC 6538, 24 h; how it was run: as §4
Penicillium ochrochloron [26] = experiment: Antifungal activity against Penicillium ochrochloron ATCC 9112 treated for 72 hrs followed by sub-cultivated for 5 days by serial dilution method; assay type: functional; how it was run: as §3
Escherichia coli [27] = experiment: Antibacterial activity against Escherichia coli ATCC 35210 treated for 24 hrs followed by sub-cultivated for 72 hrs by micro dilution method; assay type: functional; how it was run: as §2
Escherichia coli [28] = experiment: Antibacterial activity against Escherichia coli ATCC 35210 after 24 hrs by micro dilution method; assay type: functional; conditions: ATCC 35210, 24 h; how it was run: as §4
Trichoderma viride [29] = experiment: Antifungal activity against Trichoderma viride IAM 5061 after 72 hrs by serial dilution method; assay type: functional; conditions: IAM 5061, 72 h; how it was run: as §1
Staphylococcus aureus [30] = experiment: Antibacterial activity against Staphylococcus aureus ATCC 6538 treated for 24 hrs followed by sub-cultivated for 72 hrs by micro dilution method; assay type: functional; how it was run: as §2
Pseudomonas aeruginosa [31] = experiment: Antibacterial activity against Pseudomonas aeruginosa ATCC 27853 after 24 hrs by micro dilution method; assay type: functional; conditions: ATCC 27853, 24 h; how it was run: as §4
Aspergillus fumigatus [32] = experiment: Antifungal activity against Aspergillus fumigatus human isolate treated for 72 hrs followed by sub-cultivated for 5 days by serial dilution method; assay type: functional; how it was run: as §3

| SMILES | MIC (Talaromyces funiculosus [1]) | MIC (Aspergillus versicolor [2]) | MIC (Aspergillus flavus [3]) | MBC (Pseudomonas aeruginosa [4]) | MBC (Bacillus cereus [5]) | MFC (Fulvia fulva [6]) | MIC (Aspergillus niger [7]) | MIC (Enterobacter cloacae [8]) | MBC (Micrococcus flavus [9]) | MIC (Micrococcus flavus [10]) | MBC (Salmonella typhimurium [11]) | MFC (Trichoderma viride [12]) | MIC (Salmonella typhimurium [13]) | MIC (Bacillus cereus [14]) | MFC (Aspergillus versicolor [15]) | MFC (Talaromyces funiculosus [16]) | MBC (Listeria monocytogenes [17]) | MFC (Aspergillus flavus [18]) | MIC (Aspergillus fumigatus [19]) | MIC (Fulvia fulva [20]) | also measured |
| --- | --- | --- | --- | --- | --- | --- | --- | --- | --- | --- | --- | --- | --- | --- | --- | --- | --- | --- | --- | --- | --- |
| CCCCn1c(Cc2cc(OC)c(OC)cc2S(=O)(=O)N(C)C)n[nH]c1=O | 130 µM (≈ 51.8 µg/mL) | 130 µM (≈ 51.8 µg/mL) | 130 µM (≈ 51.8 µg/mL) | 380 µM (≈ 151 µg/mL) | 760 µM (≈ 303 µg/mL) | 250 µM (≈ 99.6 µg/mL) | 130 µM (≈ 51.8 µg/mL) | 500 µM (≈ 199 µg/mL) | 630 µM (≈ 251 µg/mL) | 630 µM (≈ 251 µg/mL) | 760 µM (≈ 303 µg/mL) | 60 µM (≈ 23.9 µg/mL) | 500 µM (≈ 199 µg/mL) | 250 µM (≈ 99.6 µg/mL) | 380 µM (≈ 151 µg/mL) | 250 µM (≈ 99.6 µg/mL) | 380 µM (≈ 151 µg/mL) | 380 µM (≈ 151 µg/mL) | 250 µM (≈ 99.6 µg/mL) | 250 µM (≈ 99.6 µg/mL) | MIC (Listeria monocytogenes [21]): 380 µM (≈ 151 µg/mL); MFC (Aspergillus niger [22]): 380 µM (≈ 151 µg/mL); MIC (Penicillium ochrochloron [23]): 130 µM (≈ 51.8 µg/mL); MBC (Enterobacter cloacae [24]): 760 µM (≈ 303 µg/mL); MIC (Staphylococcus aureus [25]): 250 µM (≈ 99.6 µg/mL); MFC (Penicillium ochrochloron [26]): 380 µM (≈ 151 µg/mL); MBC (Escherichia coli [27]): 250 µM (≈ 99.6 µg/mL); MIC (Escherichia coli [28]): 130 µM (≈ 51.8 µg/mL); MIC (Trichoderma viride [29]): 30 µM (≈ 12 µg/mL); MBC (Staphylococcus aureus [30]): 500 µM (≈ 199 µg/mL); MIC (Pseudomonas aeruginosa [31]): 380 µM (≈ 151 µg/mL); MFC (Aspergillus fumigatus [32]): 250 µM (≈ 99.6 µg/mL) |
| COc1cc(Cc2n[nH]c(=O)n2C(C)(C)C)c(S(=O)(=O)N(C)C)cc1OC | 130 µM (≈ 51.8 µg/mL) | 250 µM (≈ 99.6 µg/mL) | 250 µM (≈ 99.6 µg/mL) | 390 µM (≈ 155 µg/mL) | 780 µM (≈ 311 µg/mL) | 250 µM (≈ 99.6 µg/mL) | 250 µM (≈ 99.6 µg/mL) | 250 µM (≈ 99.6 µg/mL) | 390 µM (≈ 155 µg/mL) | 390 µM (≈ 155 µg/mL) | 250 µM (≈ 99.6 µg/mL) | 250 µM (≈ 99.6 µg/mL) | 250 µM (≈ 99.6 µg/mL) | 250 µM (≈ 99.6 µg/mL) | 380 µM (≈ 151 µg/mL) | 250 µM (≈ 99.6 µg/mL) | 390 µM (≈ 155 µg/mL) | 380 µM (≈ 151 µg/mL) | 250 µM (≈ 99.6 µg/mL) | 250 µM (≈ 99.6 µg/mL) | MIC (Listeria monocytogenes [21]): 390 µM (≈ 155 µg/mL); MFC (Aspergillus niger [22]): 380 µM (≈ 151 µg/mL); MIC (Penicillium ochrochloron [23]): 250 µM (≈ 99.6 µg/mL); MBC (Enterobacter cloacae [24]): 250 µM (≈ 99.6 µg/mL); MIC (Staphylococcus aureus [25]): 390 µM (≈ 155 µg/mL); MFC (Penicillium ochrochloron [26]): 380 µM (≈ 151 µg/mL); MBC (Escherichia coli [27]): 250 µM (≈ 99.6 µg/mL); MIC (Escherichia coli [28]): 130 µM (≈ 51.8 µg/mL); MIC (Trichoderma viride [29]): 30 µM (≈ 12 µg/mL); MBC (Staphylococcus aureus [30]): 390 µM (≈ 155 µg/mL); MIC (Pseudomonas aeruginosa [31]): 390 µM (≈ 155 µg/mL); MFC (Aspergillus fumigatus [32]): 380 µM (≈ 151 µg/mL) |
| CNc1nnc(Cc2cc(OC)c(OC)cc2S(=O)(=O)N(C)C)s1 | 140 µM (≈ 52.1 µg/mL) | 270 µM (≈ 101 µg/mL) | 140 µM (≈ 52.1 µg/mL) | 270 µM (≈ 101 µg/mL) | 270 µM (≈ 101 µg/mL) | 70 µM (≈ 26.1 µg/mL) | 70 µM (≈ 26.1 µg/mL) | 270 µM (≈ 101 µg/mL) | 540 µM (≈ 201 µg/mL) | 270 µM (≈ 101 µg/mL) | 270 µM (≈ 101 µg/mL) | 130 µM (≈ 48.4 µg/mL) | 270 µM (≈ 101 µg/mL) | 270 µM (≈ 101 µg/mL) | 540 µM (≈ 201 µg/mL) | 270 µM (≈ 101 µg/mL) | 540 µM (≈ 201 µg/mL) | 270 µM (≈ 101 µg/mL) | 140 µM (≈ 52.1 µg/mL) | 70 µM (≈ 26.1 µg/mL) | MIC (Listeria monocytogenes [21]): 270 µM (≈ 101 µg/mL); MFC (Aspergillus niger [22]): 140 µM (≈ 52.1 µg/mL); MIC (Penicillium ochrochloron [23]): 140 µM (≈ 52.1 µg/mL); MBC (Enterobacter cloacae [24]): 270 µM (≈ 101 µg/mL); MIC (Staphylococcus aureus [25]): 270 µM (≈ 101 µg/mL); MFC (Penicillium ochrochloron [26]): 270 µM (≈ 101 µg/mL); MBC (Escherichia coli [27]): 270 µM (≈ 101 µg/mL); MIC (Escherichia coli [28]): 270 µM (≈ 101 µg/mL); MIC (Trichoderma viride [29]): 70 µM (≈ 26.1 µg/mL); MBC (Staphylococcus aureus [30]): 540 µM (≈ 201 µg/mL); MIC (Pseudomonas aeruginosa [31]): 270 µM (≈ 101 µg/mL); MFC (Aspergillus fumigatus [32]): 270 µM (≈ 101 µg/mL) |
